# Measured values reported in ChEMBL document CHEMBL2413057, “Synthesis and in vitro evaluation of new ethyl and methyl quinoxaline-7-carboxylate 1,4-di-N-oxide against Entamoeba histolytica” (Bioorg Med Chem, 2013).
# What was measured:
# Entamoeba histolytica = assay: Antiamoebic activity against trophozoite stage of Entamoeba histolytica HM-1:IMSS assessed as growth inhibition after 48 hrs by microdilution method; assay type: functional, organism-based
# Outline: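 Axenic log-phase HM1:IMSS trophozoites grown in BI-S-33 medium with 20% calf serum, viability counted by trypan blue, seeded at 10⁵/mL (100 µL per well). Compounds dissolved in 0.1% DMSO, two-fold serial dilutions in medium. Incubated 37 °C, 48 h, then WST-1 added for 4 h at 37 °C, OD 490 nm. IC50 by linear regression of % inhibition versus concentration, duplicate, mean ± SD.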
# [1] = Selectivity index, ratio of IC50 for african green monkey Vero cells to IC50 for trophozoite stage of Entamoeba histolytica HM-1:IMSS
# Outline: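 Computed as VERO toxicity IC50 divided by the E. histolytica IC50, where each IC50 is the concentration that kills 50% of the respective cells.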
# Vero = assay: Cytotoxicity against african green monkey Vero cells assessed as cell viability after 48 hrs by WST-1 assay; assay type: cell-based; conditions: Chlorocebus sabaeus
# Outline: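 VERO cells in MEM with 0.1 mM nonessential amino acids, 1 mM pyruvate and 10% FBS, 37 °C, 5% CO₂. Plated at 10⁴ cells/well, 24 h before dosing. Compounds diluted in complete medium to 0.1–100 µM, 48 h exposure against an untreated control. WST-1 added for 4 h at 37 °C. Quadruplicate, repeated twice, mean ± SD, ANOVA.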
# [2] = Entamoeba histolytica, HM-1:IMSS, 48 h, read-out: IC50
Compound,IC50 (Entamoeba histolytica; [2]) [µM],Ratio IC50 [1],IC50 (Vero) [µM],IC50 (Entamoeba histolytica)
CCOC(=O)c1ccc2no[n+]([O-])c2c1,221,–,–,–
COC(=O)c1ccc2c(c1)[n+]([O-])c(C(=O)c1cccs1)c(C(F)(F)F)[n+]2[O-],0.35,16.74,5.86,–
COC(=O)c1ccc2c(c1)[n+]([O-])c(C(=O)c1ccc3ccccc3c1)c(C(F)(F)F)[n+]2[O-],5.29,–,–,–
CCOC(=O)Cc1c(C(=O)OCC)[n+]([O-])c2cc(C(=O)OC)ccc2[n+]1[O-],1.91,–,–,–
CCOC(=O)c1ccc2c(c1)[n+]([O-])c(C(=O)OC)c(C)[n+]2[O-],1.88,>53.19,> 100,–
CCOC(=O)c1ccc2c(c1)[n+]([O-])c(C(=O)OCC)c(C)[n+]2[O-],4.18,–,–,–
CCOC(=O)c1ccc2c(c1)[n+]([O-])c(C(N)=O)c(C)[n+]2[O-],1.47,>68.02,> 100,–
CCOC(=O)c1ccc2c(c1)[n+]([O-])c(C(=O)c1ccccc1)c(C)[n+]2[O-],1.93,>51.81,> 100,–
CCOC(=O)c1ccc2c(c1)[n+]([O-])c(C(=O)Nc1ccccc1)c(C)[n+]2[O-],–,–,–,ND(Insoluble)
CCOC(=O)c1ccc2c(c1)[n+]([O-])c(C(=O)OCc1ccccc1)c(C)[n+]2[O-],–,–,–,ND(Insoluble)
CCOC(=O)c1ccc2c(c1)[n+]([O-])c(C(C)=O)c(C(F)(F)F)[n+]2[O-],1.98,6.6,13.1,–
CCOC(=O)c1ccc2c(c1)[n+]([O-])c(C(=O)CC)c(C(F)(F)F)[n+]2[O-],18.1,–,–,–
CCOC(=O)c1ccc2c(c1)[n+]([O-])c(C(=O)c1cccs1)c(C(F)(F)F)[n+]2[O-],2.5,2.69,6.74,–
CCOC(=O)c1ccc2c(c1)[n+]([O-])c(C(=O)c1ccc3ccccc3c1)c(C(F)(F)F)[n+]2[O-],–,–,–,ND(Insoluble)
CCOC(=O)c1ccc2c(c1)[n+]([O-])c(C(=O)c1ccco1)c(C(F)F)[n+]2[O-],3.81,–,–,–
CCOC(=O)c1ccc2c(c1)[n+]([O-])c(C(=O)OCC)c(-c1ccccc1)[n+]2[O-],7.13,–,–,–

Compound,IC50 (Entamoeba histolytica; [2]) [µM],Ratio IC50 [1],IC50 (Vero) [µM],IC50 (Entamoeba histolytica)
O=C(O)c1ccc2no[n+]([O-])c2c1,–,–,–,ND(Insoluble)
COC(=O)c1ccc2no[n+]([O-])c2c1,74.5,–,–,–
COC(=O)c1ccc2c(c1)[n+]([O-])c(C(C)=O)c(C)[n+]2[O-],1.41,>70.92,> 100,–
COC(=O)c1ccc2c(c1)[n+]([O-])c(C(=O)OC)c(C)[n+]2[O-],4.17,–,–,–
CCOC(=O)c1c(C)[n+]([O-])c2ccc(C(=O)OC)cc2[n+]1[O-],1.99,>50.25,> 100,–
COC(=O)c1ccc2c(c1)[n+]([O-])c(C(=O)OC(C)(C)C)c(C)[n+]2[O-],–,–,–,ND(Insoluble)
COC(=O)c1ccc2c(c1)[n+]([O-])c(C(=O)c1ccccc1)c(C)[n+]2[O-],3.43,–,–,–
COC(=O)c1ccc2c(c1)[n+]([O-])c(C(=O)Nc1ccccc1)c(C)[n+]2[O-],4.14,–,–,–
CCOC(=O)c1c(-c2ccccc2)[n+]([O-])c2ccc(C(=O)OC)cc2[n+]1[O-],12.2,–,–,–
COC(=O)c1ccc2c(c1)[n+]([O-])c(C(C)=O)c(C(F)(F)F)[n+]2[O-],1.53,2.14,3.28,–
COC(=O)c1ccc2c(c1)[n+]([O-])c(C(=O)C(C)C)c(C(F)(F)F)[n+]2[O-],1.88,3.7,6.97,–
COC(=O)c1ccc2c(c1)[n+]([O-])c(C(=O)c1ccccc1)c(C(F)(F)F)[n+]2[O-],6.07,–,–,–
"[O-][n+]1onc2ccccc21 [BENZO[C][1,2,5]OXADIAZOLE 1-OXIDE]",12,–,–,–
Cc1ncc([N+](=O)[O-])n1CCO [METRONIDAZOLE],4.5,>22.22,> 100,–
CC(=O)Oc1ccccc1C(=O)Nc1ncc([N+](=O)[O-])s1 [NITAZOXANIDE],3.9,2.75,10.7,–
